Screening results deposited in PubChem BioAssay by several laboratories.
LEDGF integ inh – blocks HIV-1 LEDGF/p75-dependent DNA integration; TR-FRET IN-LEDGF/p75 DNA integration, Eu/Cy5; inhibition, % at 3.7 µM; actives 0.64% (n = 370,000);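 active = inhibition above the screen-wide mean plus 3 SD, cut at about 13% in these data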;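 note: signal is the Cy5 over europium emission ratio at 671 and 618 nm; 0% = plate median of compound wells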
MBD2 inh – blocks human MBD2 binding to methylated DNA; Q9UBB5; TR-FRET, MBD2 binding to methylated oligonucleotide; inhibition, % at 4.4 µM; actives 0.31% (n = 370,000); AID 686964; in the data active = inhibition above about 13%
Target sequence (Q9UBB5 whole entry, looked up): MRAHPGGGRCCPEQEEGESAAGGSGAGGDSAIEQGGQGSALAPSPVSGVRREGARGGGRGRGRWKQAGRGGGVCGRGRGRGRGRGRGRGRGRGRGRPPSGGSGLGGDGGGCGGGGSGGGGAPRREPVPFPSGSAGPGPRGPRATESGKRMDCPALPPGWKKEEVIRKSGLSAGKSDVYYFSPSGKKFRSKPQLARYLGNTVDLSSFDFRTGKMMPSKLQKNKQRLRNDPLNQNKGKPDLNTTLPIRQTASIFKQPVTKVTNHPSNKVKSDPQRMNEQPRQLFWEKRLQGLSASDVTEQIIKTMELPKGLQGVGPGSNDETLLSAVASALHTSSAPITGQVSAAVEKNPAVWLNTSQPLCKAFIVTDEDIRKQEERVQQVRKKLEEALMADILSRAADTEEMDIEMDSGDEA
rCAG RNA binder – molecules binding r(CAG) RNA repeats. AID 651821. inhibition, % at 3 µM. actives 1.3% (n = 370,000). r(CAG) RNA repeat, TO-PRO-1 dye displacement fluorescence;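 active = inhibition above the plate cutoff, the mean of all test compounds on that plate plus 3 SD, cut at about 35% in these data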;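 note: 0% = DMSO alone and 100% = 100 µM mitoxantrone as full dye displacement; higher means more dye released from RNA so lower well fluorescence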
UHRF1 MBD2 ctr – human UHRF1 methylated DNA binding inhibitors | Q96T88 | UHRF1 binding to methylated oligo, TR-FRET | inhibition, % at 4.4 µM | actives 0.75% (n = 370,000); in the data active = inhibition above about 21%;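 note: UHRF1 SRA domain binding a hemimethylated CpG hairpin DNA probe; 0% = median of test compound wells and 100% = reference inhibitor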
ATG4B inhibitor – blocks human ATG4B protease cleavage of LC3 substrate | ATG4B cleavage of LC3-PLA2, NBD-HPC fluorescence, 1 h | inhibition, % at 8.33 µM | actives 0.51% (n = 340,000) | AID 504462; in the data active = inhibition above about 40%
CSN inh – inhibitors of human CSN-mediated cullin deneddylation. Purified CSN, SCF-Nedd8-OG deneddylation, fluorescence polarization. inhibition, % at 12.5 µM. actives 0.38% (n = 360,000). AID 651999;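 active = pattern-corrected inhibition above about 35%, with an unprinted fluorescence ratio check between 0.5 and 1.5, limit read from the data, passing the limit was not always enough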;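 note: 0% = enzyme with substrate and 100% = substrate without enzyme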
Target sequence (Q92905 whole entry, looked up, one chain of several): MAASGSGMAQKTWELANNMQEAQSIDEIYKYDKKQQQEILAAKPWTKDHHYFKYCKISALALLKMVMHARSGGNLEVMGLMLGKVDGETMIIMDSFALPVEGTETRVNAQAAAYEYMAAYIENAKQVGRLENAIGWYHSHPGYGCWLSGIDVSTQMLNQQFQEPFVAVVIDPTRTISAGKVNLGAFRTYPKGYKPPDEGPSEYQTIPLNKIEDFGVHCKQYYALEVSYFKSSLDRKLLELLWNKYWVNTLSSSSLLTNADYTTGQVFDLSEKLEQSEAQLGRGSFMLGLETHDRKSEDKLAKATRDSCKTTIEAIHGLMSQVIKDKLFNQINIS
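Schedule: reaction 90 min, room temperature / Assay system: HEK293T-derived human Csn5 enzyme / Input: Csn5 at 0.24 nM final / Measure: inhibition of Csn5 cleavage, % / Control set: substrate-only high control, full reaction low control / Technique: fluorescence polarization of the substrate / Buffer or medium: Tris/NaCl/DTT buffer, pH 7.5 / Reagent: SCFSkp2-Nedd8OG substrate at 10 nM final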
IN multimer up – activates HIV-1 integrase multimerization in LEDGF counter-screen; shares compounds with LEDGF integ inh; TR-FRET HIV-1 integrase multimerization, biochemical; activation, % at 7.7 µM; actives 17% (n = 2,000); AID 1053131; in the data active = activation above about 8.9%
TR-FRET interf – TR-FRET optical interference, LEDGF/p75 integration counter-screen; 2,000 tested, under 10 active; inhibition, % at 7.7 µM; TR-FRET optical interference counterscreen, HIV-1 IN multimerization; shares compounds with LEDGF integ inh;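 active = inhibition above the mean over all tested compounds plus 3 SD, which no compound reached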;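 note: 0% = integrase with antibodies and DMSO and 100% = antibodies without integrase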
IN-LEDGF confirm – confirmation of HIV-1 LEDGF/p75-dependent integration inhibitors | shares compounds with LEDGF integ inh | TR-FRET LEDGF/p75-dependent HIV-1 integration, biochemical | inhibition, % at 3.7 µM | actives 36% (n = 2,000); in the data active = inhibition above about 14%
Numbers without * were called inactive; . = no result given. A selection: hits, their analogues and other compounds. The true share with any hit is near 3.1%.

SMILES	LEDGF integ inh	MBD2 inh	rCAG RNA binder	UHRF1 MBD2 ctr	ATG4B inhibitor	CSN inh	IN multimer up	TR-FRET interf	IN-LEDGF confirm
O=C1OC(c2cccs2)=N/C1=C/c1ccc(-c2cccc(C(=O)O)c2)o1	28.9*	7.8	18.4	44.5*	9.3	28.0	9.5*	-47.9	14.8*
Cc1[nH]nc2c1C(c1cccc(C(F)(F)F)c1)N(Cc1ccccc1)C2=O (stereo unspecified)	2.4	6.2	1.3	2.6	.	.	.	.	.
CCOC(=O)c1c(N)n(CCOC(=O)c2cccs2)c2nc3ccccc3nc12	32.5*	6.3	2.8	11.7	-26.4	2.7	1.0	-3.4	-3.0
COc1ccc(OC)c(/C=N/Nc2nncn2/N=C/c2cc(OC)ccc2OC)c1	38.8*	3.2	-1.8	4.1	-23.0	-3.2	0.9	-4.5	2.0
CN(C)S(=O)(=O)N1CCC(CO)(Cc2cccc(C(F)(F)F)c2)CC1	32.4*	-3.1	-7.2	-1.8	25.9	2.4	0.6	-3.1	-6.2
O=c1c2c([N+](=O)[O-])cc([N+](=O)[O-])cc2nc2ccccn12	24.9*	-12.2	10.4	5.5	0.0	1.9	-0.6	2.8	18.9*
CN(C)c1ccc(O)c2c1CC1CC3[C@@H](N(C)C)C(=O)C(C(N)=O)C(=O)[C@]3(O)C(=O)C1C2=O (stereo partly specified)	37.1*	4.3	7.0	10.6	-6.6	16.3	5.0	-25.0	6.7
CC1(C)CC(N=C2C([N+](=O)[O-])=CC=C3C2=NC2(CCCCC2)N3O)CC(C)(C)N1	26.1*	-17.1	3.4	-15.6	2.5	1.1	5.7	-28.9	3.3
COc1cccc(CN2C(=O)CCC2(C)C(=O)NC2CCCC2)c1 (stereo unspecified)	22.1*	-1.8	-1.0	-2.4	-8.2	0.0	0.5	-2.5	2.9
CCOC(=O)N1Cc2cc3ccccc3nc2C1	6.2	-1.9	0.4	-6.0	.	-1.6	.	.	.
CCOC(=O)c1c(-n2cnnn2)sc2c1CCCC2	2.4	0.9	-1.8	2.4	-0.3	6.7	.	.	.
CCN(c1ccccc1)S(=O)(=O)c1cc(OC)ccc1OC	52.2*	-3.1	-0.4	-1.2	0.6	-1.5	-2.7	9.6	-8.3
O=C(CSc1nc2ccccc2[nH]1)NC1CCS(=O)(=O)C1 (stereo unspecified)	37.0*	0.3	-0.7	-0.8	2.8	-6.2	0.3	-1.4	-7.6
Cc1ccc(CNC(=O)c2ccc(CS(=O)Cc3ccccc3Cl)o2)cc1 (stereo unspecified)	-8.0	-1.3	-5.0	2.1	4.1	-1.9	.	.	.
Cc1cn([C@H]2C[C@H](O)[C@@H](CCC(=O)NCc3cccc4ccccc34)O2)c(=O)[nH]c1=O	15.0*	-7.5	1.0	-2.2	.	5.0	0.0	0.3	-0.2
COc1ccc(/C=C/C(=O)OCC(=O)NCCC2=CCCCC2)cc1	-0.1	4.6	-9.4	-3.8	5.7	-10.9	.	.	.
Cc1ccc(Cc2c(C3CCCCC3)nc3c4ccccc4ccn23)cc1	5.4	-0.9	0.9	13.0	.	9.4	.	.	.
Cc1ccc(NC(=O)C2SC(=Nc3ccccc3)C(C(=O)Nc3ccc(Cl)cc3)=C2N)cc1 (stereo unspecified)	.	.	.	.	-4.6	-1.0	.	.	.
O=c1cc2oc3cc(O)c(O)cc3c(-c3ccccc3[N+](=O)[O-])c-2cc1O	86.0*	12.7	30.3	41.2*	6.0	35.7	10.9*	-54.8	85.6*
CCOc1ccc(C(=O)N2CCCC2)cc1OC	3.4	4.8	-2.8	0.1	3.0	4.3	.	.	.
O=C(NC12CC3CC(CC(C3)C1)C2)N1CCN(c2ncccn2)CC1	-2.9	5.1	-5.1	-0.3	-8.3	0.5	.	.	.
Cc1nc(Cl)c(C(=O)NCc2ccccc2)c(C)c1[N+](=O)[O-]	20.4*	0.5	2.0	-1.0	-2.0	-3.7	-0.2	1.1	0.5
C[C@H](O)[C@@H]1CN2CCc3c([nH]c4cccc(-c5ccc6c(c5)OCO6)c34)[C@@H]2C[C@@H]1N(C)C(=O)c1ccco1	4.2	-3.0	7.8	-2.7	.	.	.	.	.
CN(Cc1ccccc1)C(=O)COC(=O)/C=C/c1ccco1	1.6	0.1	2.2	0.6	-3.9	-3.0	.	.	.
O=C(NC1CCCCN(Cc2cccc(C(F)(F)F)c2)C1=O)c1c(F)cccc1F (stereo unspecified)	0.4	2.9	-3.4	-1.7	.	.	.	.	.
SMILES	LEDGF integ inh	MBD2 inh	rCAG RNA binder	UHRF1 MBD2 ctr	ATG4B inhibitor	CSN inh	IN multimer up	TR-FRET interf	IN-LEDGF confirm
Cc1ccc(S(=O)(=O)Oc2ccccc2/C=N/O)cc1	-1.3	-4.9	-1.4	5.3	-4.4	-2.8	.	.	.
O=c1[nH]c(Nc2ccccc2Cl)cc2ccccc12	30.0*	-4.1	1.9	9.3	-3.9	26.3	1.1	-3.8	29.6*
O=C1c2ccccc2C(=O)N1/N=C/c1ccc(O)c(O)c1	30.3*	-1.0	6.1	1.3	-6.5	-7.0	22.7*	-80.7	58.6*
O=C1c2cccc3c2N(CCC3)C(=O)C1(F)c1ccccc1 (stereo unspecified)	14.1*	-4.1	19.3	-2.6	1.5	5.2	-0.3	0.8	-6.3
CC(C)C(NC(=O)[C@H](Cc1ccccc1)NC(=O)OCc1ccccc1)P(=O)(O)OC(Cc1ccccc1)C(=O)O (stereo partly specified)	6.5	5.6	.	5.9	.	.	.	.	.
S=c1[nH]nc(-c2ccco2)n1/N=C/C=C/c1ccco1	21.1*	10.8	19.5	25.9*	6.9	38.2*	15.9*	-80.1	74.0*
Cc1ccc(CN2CCCCC(NC(=O)Nc3cccc([N+](=O)[O-])c3)C2=O)cc1 (stereo unspecified)	-1.2	-3.0	8.1	-1.9	.	.	.	.	.
NC1=C(Cl)C(=O)c2ccc(S(N)(=O)=O)cc2C1=O	29.2*	-23.1	5.2	-6.1	38.1	10.5	11.9*	-42.3	76.0*
N#Cc1ccccc1N1CCN(S(=O)(=O)c2ccc3c(c2)CCC(=O)N3)CC1	-0.7	1.7	-1.1	0.8	.	.	.	.	.
Cc1ccc(S(=O)(=O)N2[C@@H](c3ccc(Br)cc3)C(C(=O)O)=CC[C@H]2c2ccc(C(C)C)cc2)cc1	5.3	6.3	9.8	-2.7	27.7	16.6	.	.	.
CCn1c(SCC(=O)OC2CCCCC2)nc2ccccc2c1=O	0.4	3.0	-2.2	9.2	4.4	-2.1	.	.	.
Cc1ccc(/C=C2\Oc3cc(OCC(=O)NN)ccc3C2=O)o1	20.9*	2.6	22.8	2.2	-2.6	2.6	7.9	-28.2	13.5*
O=C1/C(=C/c2ccccc2)Oc2cc(OC(=O)N3CCOCC3)ccc21	0.7	-0.2	0.6	-1.8	-5.0	-1.8	.	.	.
COCCCNc1nc(SCc2ccccc2)nc2sc3c(c12)CCC3	13.9*	-4.0	10.9	-0.4	23.0	8.2	1.9	-9.8	-1.5
CC(C)OC(=O)c1cc(C(=O)c2cc(Br)ccc2O)coc1=N	-4.5	3.3	8.9	-0.7	2.8	-0.6	.	.	.
